# Assay results published in ChEMBL document CHEMBL4396947, “Synthesis and characterization of novel isoform-selective IP6K1 inhibitors” (Bioorg Med Chem Lett, 2019).
# Assays:
# [1] = target: SRSF protein kinase 1 (Homo sapiens) (UniProt Q96SB4); assay: Inhibition of recombinant human SRPK1 (2 to end residues) assessed as residual activity at 10 uM using RSRSRSRSRSRSRSR as substrate incubated for 40 mins in presence of [gamma-33P]ATP at Km concentration by radiometric assay relative to control
# [2] = target: Casein kinase I isoform gamma-1 (Homo sapiens) (UniProt Q9HCP0); assay: Inhibition of recombinant human CK1gamma1 (25 to 355 residues) assessed as residual activity at 10 uM using KRRRALS(p)VAS as substrate incubated for 40 mins in presence of [gamma-33P]ATP at Km concentration by radiometric assay relative to control
# Chain of Casein kinase I isoform gamma-1 (Homo sapiens) (Q9HCP0 whole entry, looked up, the tested form may be a part, canonical isoform): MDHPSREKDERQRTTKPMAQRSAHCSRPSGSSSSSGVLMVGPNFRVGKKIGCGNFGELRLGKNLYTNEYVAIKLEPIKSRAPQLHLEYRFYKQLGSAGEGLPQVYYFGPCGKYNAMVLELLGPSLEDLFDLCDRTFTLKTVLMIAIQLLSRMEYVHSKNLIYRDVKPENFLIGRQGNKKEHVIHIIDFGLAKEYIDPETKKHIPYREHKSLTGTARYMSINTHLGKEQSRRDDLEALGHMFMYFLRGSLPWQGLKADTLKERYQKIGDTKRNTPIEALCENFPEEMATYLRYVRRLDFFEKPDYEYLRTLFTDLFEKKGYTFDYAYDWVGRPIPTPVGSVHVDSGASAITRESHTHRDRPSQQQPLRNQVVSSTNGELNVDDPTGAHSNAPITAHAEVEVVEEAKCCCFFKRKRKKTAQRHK
# [3] = target: Cyclin-dependent kinase 1/cyclin B1 (Homo sapiens) (UniProt P06493+P14635); assay: Inhibition of human full length recombinant CDK1/cyclinB assessed as residual activity at 10 uM using Histone H1 as substrate incubated for 40 mins in presence of [gamma-33P]ATP at Km concentration by radiometric assay relative to control; format: protein-complex assay
# Chain of Cyclin-dependent kinase 1/cyclin B1 (Homo sapiens) (P06493 whole entry, looked up, the tested form may be a part): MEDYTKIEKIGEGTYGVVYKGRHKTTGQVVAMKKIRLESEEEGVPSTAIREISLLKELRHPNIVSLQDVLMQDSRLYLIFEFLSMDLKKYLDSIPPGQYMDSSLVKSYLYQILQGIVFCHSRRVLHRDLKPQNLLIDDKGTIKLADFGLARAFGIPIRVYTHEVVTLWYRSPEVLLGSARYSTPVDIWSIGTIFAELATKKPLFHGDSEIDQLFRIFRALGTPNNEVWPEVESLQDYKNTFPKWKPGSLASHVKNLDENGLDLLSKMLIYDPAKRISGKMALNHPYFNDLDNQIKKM
# Chain of Cyclin-dependent kinase 1/cyclin B1 (Homo sapiens) (P14635 whole entry, looked up, the tested form may be a part): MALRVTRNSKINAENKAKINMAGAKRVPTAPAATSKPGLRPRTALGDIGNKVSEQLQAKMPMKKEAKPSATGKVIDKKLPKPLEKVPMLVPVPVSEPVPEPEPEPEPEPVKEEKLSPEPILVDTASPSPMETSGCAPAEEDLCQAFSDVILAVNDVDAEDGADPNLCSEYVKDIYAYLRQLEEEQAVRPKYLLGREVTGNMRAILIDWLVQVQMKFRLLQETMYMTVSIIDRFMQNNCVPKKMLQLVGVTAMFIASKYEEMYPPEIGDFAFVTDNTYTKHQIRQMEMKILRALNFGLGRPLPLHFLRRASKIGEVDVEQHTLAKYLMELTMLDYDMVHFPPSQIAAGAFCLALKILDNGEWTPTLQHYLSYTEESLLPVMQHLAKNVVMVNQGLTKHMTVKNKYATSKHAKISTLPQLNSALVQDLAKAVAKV
# [4] = target: Ephrin type-A receptor 5 (Homo sapiens) (UniProt P54756); assay: Inhibition of recombinant human EPHA5 (655 to 956 residues) assessed as residual activity at 10 uM using poly (Glu,Tyr) 4:1 as substrate incubated for 40 mins in presence of [gamma-33P]ATP at Km concentration by radiometric assay relative to control
# Homo sapiens [5] = species: Homo sapiens; assay: Inhibition of recombinant full length human PI3K p120gamma R459Q mutant assessed as residual activity at 10 uM using phosphatidylinositol-4,5 bisphosphate as substrate incubated for 40 mins in presence of [gamma-33P]ATP at Km concentration by radiometric assay relative to control
# [6] = target: Casein kinase II subunit alpha' (Homo sapiens) (UniProt P19784); assay: Inhibition of recombinant full length human CK2alpha2 assessed as residual activity at 10 uM using RRRDDDSDDD as substrate incubated for 40 mins in presence of [gamma-33P]ATP at Km concentration by radiometric assay relative to control
# Chain of Casein kinase II subunit alpha' (Homo sapiens) (P19784 whole entry, looked up, the tested form may be a part): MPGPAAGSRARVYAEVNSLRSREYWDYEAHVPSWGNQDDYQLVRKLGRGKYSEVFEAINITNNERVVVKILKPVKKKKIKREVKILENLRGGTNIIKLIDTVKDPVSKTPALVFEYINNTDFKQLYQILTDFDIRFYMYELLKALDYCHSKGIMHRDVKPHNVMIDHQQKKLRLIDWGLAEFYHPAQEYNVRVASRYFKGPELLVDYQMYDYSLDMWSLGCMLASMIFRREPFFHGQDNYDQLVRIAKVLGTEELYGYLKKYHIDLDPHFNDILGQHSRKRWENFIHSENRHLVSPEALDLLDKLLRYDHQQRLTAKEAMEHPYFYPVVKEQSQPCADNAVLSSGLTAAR
# [7] = target: Mitogen-activated protein kinase kinase kinase 7 (Homo sapiens) (UniProt O43318); assay: Inhibition of recombinant human TAK1 (1 to 303 residues) assessed as residual activity at 10 uM using casein as substrate incubated for 40 mins in presence of [gamma-33P]ATP at Km concentration by radiometric assay relative to control
# Chain of Mitogen-activated protein kinase kinase kinase 7 (Homo sapiens) (O43318 whole entry, the tested form may be a part): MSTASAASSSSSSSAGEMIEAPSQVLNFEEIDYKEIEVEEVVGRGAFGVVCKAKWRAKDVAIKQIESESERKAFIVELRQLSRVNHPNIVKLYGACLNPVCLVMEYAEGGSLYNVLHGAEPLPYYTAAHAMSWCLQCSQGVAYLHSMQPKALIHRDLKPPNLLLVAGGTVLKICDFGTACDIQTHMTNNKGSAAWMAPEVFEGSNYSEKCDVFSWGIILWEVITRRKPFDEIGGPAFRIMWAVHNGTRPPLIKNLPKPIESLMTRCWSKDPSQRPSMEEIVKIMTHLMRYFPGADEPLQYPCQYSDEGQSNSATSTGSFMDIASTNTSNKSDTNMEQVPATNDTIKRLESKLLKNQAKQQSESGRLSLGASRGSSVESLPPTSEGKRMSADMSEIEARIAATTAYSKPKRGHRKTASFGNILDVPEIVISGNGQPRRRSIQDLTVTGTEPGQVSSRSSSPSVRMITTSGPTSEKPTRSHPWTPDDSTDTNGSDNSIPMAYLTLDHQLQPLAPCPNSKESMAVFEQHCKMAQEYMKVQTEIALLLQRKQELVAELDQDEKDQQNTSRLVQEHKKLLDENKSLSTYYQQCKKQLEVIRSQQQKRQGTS
# Homo sapiens [8] = species: Homo sapiens; assay: Selectivity ratio of Ki for IP6K2 (unknown origin) to Ki for IP6K1 (unknown origin)
# How it was run: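 Purified IP6K1, IP6K2 and IP6K3 were each tested in an ADP-Glo Max luminescence assay optimized for IP6K, with 1 mM ATP consumed as the kinase reaction proceeds. IC50 values from each isoform were converted to Ki with the Cheng-Prusoff equation, and the Ki ratio versus IP6K1 was taken.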
# [9] = target: Epidermal growth factor receptor (Homo sapiens) (UniProt P00533); assay: Inhibition of recombinant human EGFR (696 to end residues) assessed as residual activity at 10 uM using poly (Glu,Tyr) 4:1 as substrate incubated for 40 mins in presence of [gamma-33P]ATP at Km concentration by radiometric assay relative to control
# Chain of Epidermal growth factor receptor (Homo sapiens) (P00533 whole entry): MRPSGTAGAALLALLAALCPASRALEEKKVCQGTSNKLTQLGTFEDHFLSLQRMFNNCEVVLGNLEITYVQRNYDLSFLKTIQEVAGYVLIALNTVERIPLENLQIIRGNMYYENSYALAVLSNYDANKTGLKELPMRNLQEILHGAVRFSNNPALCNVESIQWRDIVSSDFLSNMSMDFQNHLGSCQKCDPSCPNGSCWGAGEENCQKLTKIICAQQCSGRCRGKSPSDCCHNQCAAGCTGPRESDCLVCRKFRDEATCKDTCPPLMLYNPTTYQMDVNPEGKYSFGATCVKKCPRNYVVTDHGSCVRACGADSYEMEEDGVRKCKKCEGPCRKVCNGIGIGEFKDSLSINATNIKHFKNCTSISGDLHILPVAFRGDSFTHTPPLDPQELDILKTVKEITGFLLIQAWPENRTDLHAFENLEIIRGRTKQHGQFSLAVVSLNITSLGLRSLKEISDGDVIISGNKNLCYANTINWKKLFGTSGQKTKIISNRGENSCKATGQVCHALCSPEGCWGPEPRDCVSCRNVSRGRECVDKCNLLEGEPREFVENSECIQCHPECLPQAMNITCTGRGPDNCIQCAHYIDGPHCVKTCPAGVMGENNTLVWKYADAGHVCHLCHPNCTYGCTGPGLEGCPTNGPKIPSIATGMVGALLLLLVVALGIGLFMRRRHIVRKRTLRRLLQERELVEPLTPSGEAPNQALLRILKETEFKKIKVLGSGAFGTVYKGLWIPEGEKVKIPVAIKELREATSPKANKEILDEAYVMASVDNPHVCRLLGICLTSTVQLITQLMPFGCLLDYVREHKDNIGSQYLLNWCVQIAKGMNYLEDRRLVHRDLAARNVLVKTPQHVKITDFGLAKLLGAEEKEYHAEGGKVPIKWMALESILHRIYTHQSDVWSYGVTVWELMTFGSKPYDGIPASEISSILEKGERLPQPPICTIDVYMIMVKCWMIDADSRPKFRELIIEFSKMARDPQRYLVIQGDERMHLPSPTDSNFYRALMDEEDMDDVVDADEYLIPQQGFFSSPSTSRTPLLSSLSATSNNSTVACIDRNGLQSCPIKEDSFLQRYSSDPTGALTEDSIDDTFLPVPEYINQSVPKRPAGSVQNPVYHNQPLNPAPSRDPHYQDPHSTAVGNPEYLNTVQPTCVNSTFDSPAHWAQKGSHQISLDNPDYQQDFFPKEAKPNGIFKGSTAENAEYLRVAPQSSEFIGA
# [10] = Half life in human microsomes at 1 uM in presence of NADPH; format: ADME, Microsome
# Homo sapiens [11] = species: Homo sapiens; assay: Inhibition of recombinant human PKBalpha S478G mutant assessed as residual activity at 10 uM using GRPRTSSFAEGKK as substrate incubated for 40 mins in presence of [gamma-33P]ATP at Km concentration by radiometric assay relative to control
# [12] = target: T1, Inositol hexakisphosphate kinase 1 (Homo sapiens, UniProt Q92551); assay: Inhibition of IP6K1 (unknown origin) in presence of ATP at Km concentration by Cheng-Prusoff equation analysis
# T1 sequence (Q92551 whole entry, canonical isoform): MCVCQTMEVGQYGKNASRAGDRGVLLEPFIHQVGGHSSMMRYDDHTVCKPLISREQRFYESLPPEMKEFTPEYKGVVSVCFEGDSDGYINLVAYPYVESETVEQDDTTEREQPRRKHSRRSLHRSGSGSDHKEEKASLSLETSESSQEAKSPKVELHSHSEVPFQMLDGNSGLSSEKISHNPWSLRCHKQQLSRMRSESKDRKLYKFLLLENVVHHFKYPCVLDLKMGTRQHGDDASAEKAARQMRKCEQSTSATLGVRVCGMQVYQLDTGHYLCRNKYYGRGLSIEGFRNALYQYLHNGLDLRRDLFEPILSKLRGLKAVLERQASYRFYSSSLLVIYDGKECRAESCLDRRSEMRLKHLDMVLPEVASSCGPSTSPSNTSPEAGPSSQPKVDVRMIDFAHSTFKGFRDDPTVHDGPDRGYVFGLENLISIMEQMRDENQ
# How it was run: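 Purified IP6K isoforms run in the ADP-Glo Max kinase assay with 1 mM ATP. Measured IC50 values converted to Ki with the Cheng-Prusoff equation.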
# [13] = target: Serine/threonine-protein kinase 17A (Homo sapiens) (UniProt Q9UEE5); assay: Inhibition of human full length recombinant DRAK1 assessed as residual activity at 10 uM using KKLNRTLSFAEPG as substrate incubated for 40 mins in presence of [gamma-33P]ATP at Km concentration by radiometric assay relative to control
# [14] = test system: RAF proto-oncogene serine/threonine-protein kinase (Homo sapiens), P04049 [Y340D,Y341D]; assay: Inhibition of recombinant human c-RAF Y340D/Y341D double mutant (360 to end residues) assessed as residual activity at 10 uM using inactive MEK1 as substrate incubated for 40 mins in presence of [gamma-33P]ATP at Km concentration by radiometric assay relative to control
# Homo sapiens [15] = species: Homo sapiens; assay: Inhibition of recombinant full-length human AURKA I31F mutant assessed as residual activity at 10 uM using LRRASLG as substrate incubated for 40 mins in presence of [gamma-33P]ATP at Km concentration by radiometric assay relative to control
# [16] = target: Serine/threonine-protein kinase pim-1 (Homo sapiens) (UniProt P11309); assay: Inhibition of recombinant full length human PIM1 assessed as residual activity at 10 uM using KKRNRTLTV as substrate incubated for 40 mins in presence of [gamma-33P]ATP at Km concentration by radiometric assay relative to control
# [17] = test system: Glycogen synthase kinase-3 beta (Homo sapiens), P49841 [UNDEFINED MUTATION]; assay: Inhibition of human recombinant GSK3beta H350L mutant (2 to end residues) assessed as residual activity at 10 uM using YRRAAVPPSPSLSR as substrate incubated for 40 mins in presence of [gamma-33P]ATP at Km concentration by radiometric assay relative to control
# Chain of Glycogen synthase kinase-3 beta (Homo sapiens), P49841 [UNDEFINED MUTATION] (P49841 whole entry, looked up, stated change not applied): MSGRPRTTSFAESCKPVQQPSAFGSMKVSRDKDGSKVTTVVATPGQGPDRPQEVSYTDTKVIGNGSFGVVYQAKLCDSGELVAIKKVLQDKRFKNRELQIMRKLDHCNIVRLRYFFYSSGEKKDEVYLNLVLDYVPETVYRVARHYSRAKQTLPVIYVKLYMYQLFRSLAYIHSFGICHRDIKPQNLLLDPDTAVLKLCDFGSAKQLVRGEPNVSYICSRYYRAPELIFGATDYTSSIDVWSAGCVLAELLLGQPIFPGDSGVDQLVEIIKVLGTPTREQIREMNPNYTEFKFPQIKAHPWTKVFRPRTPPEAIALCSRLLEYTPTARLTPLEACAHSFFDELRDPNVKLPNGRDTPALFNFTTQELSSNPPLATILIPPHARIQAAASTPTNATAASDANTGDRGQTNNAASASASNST
# [18] = target: T1, Inositol hexakisphosphate kinase 1; assay: Inhibition of IP6K1 (unknown origin) incubated for 30 mins using IP6 as substrate in presence of ATP by ADP-Glo reagent based luminescence assay; details: read-out: IC50
# How it was run: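 Luminescent ADP-Glo Max format adapted for IP6K, with purified enzyme and ATP at 1 mM, which is consumed as the kinase reaction proceeds. IC50 taken from the resulting inhibition data.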
# [19] = target: Tyrosine-protein kinase receptor TYRO3 (Homo sapiens) (UniProt Q06418); assay: Inhibition of recombinant human RSE (451 to end residues) assessed as residual activity at 10 uM using KVEKIGEGTYGVV as substrate incubated for 40 mins in presence of [gamma-33P]ATP at Km concentration by scintillation counting method relative to control
# [20] = target: Serine/threonine-protein kinase Nek2 (Homo sapiens) (UniProt P51955); assay: Inhibition of full length recombinant human NEK2 assessed as residual activity at 10 uM using myelin basic protein as substrate incubated for 40 mins in presence of [gamma-33P]ATP at Km concentration by radiometric assay relative to control
# [21] = target: cAMP-dependent protein kinase catalytic subunit alpha (Homo sapiens) (UniProt P17612); assay: Inhibition of recombinant full length human PRKACA assessed as residual activity at 10 uM using LRRASLG as substrate incubated for 40 mins in presence of [gamma-33P]ATP at Km concentration by radiometric assay relative to control
# Chain of SRSF protein kinase 1 (Homo sapiens) (Q96SB4 whole entry, the tested form may be a part, canonical isoform): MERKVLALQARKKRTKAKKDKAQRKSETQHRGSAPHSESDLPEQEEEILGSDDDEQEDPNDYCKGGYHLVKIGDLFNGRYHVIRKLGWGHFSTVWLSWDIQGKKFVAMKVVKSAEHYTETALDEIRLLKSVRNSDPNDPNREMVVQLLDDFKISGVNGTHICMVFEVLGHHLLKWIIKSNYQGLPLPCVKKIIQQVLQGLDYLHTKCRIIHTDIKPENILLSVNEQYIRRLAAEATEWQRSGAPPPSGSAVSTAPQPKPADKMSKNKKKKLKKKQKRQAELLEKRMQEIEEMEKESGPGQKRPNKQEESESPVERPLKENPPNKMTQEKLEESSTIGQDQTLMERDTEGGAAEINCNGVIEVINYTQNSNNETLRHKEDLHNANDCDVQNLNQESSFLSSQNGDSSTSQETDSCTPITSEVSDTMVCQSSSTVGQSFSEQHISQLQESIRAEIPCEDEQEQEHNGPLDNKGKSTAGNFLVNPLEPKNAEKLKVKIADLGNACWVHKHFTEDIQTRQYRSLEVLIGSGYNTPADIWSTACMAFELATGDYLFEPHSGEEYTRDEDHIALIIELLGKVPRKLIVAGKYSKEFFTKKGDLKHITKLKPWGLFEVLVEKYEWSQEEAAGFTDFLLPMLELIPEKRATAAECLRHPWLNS
structure (smiles),measurement,setting,value
COc1ccc2c(CCNc3nc(NCc4ccc(=O)[nH]c4)c4nc[nH]c4n3)c[nH]c2c1,Activity,[1],91%
same,Activity,[2],6%
same,Activity,[3],83%
same,Activity,[4],114%
same,Activity,Homo sapiens [5],94%
same,Activity,[6],100%
same,Activity,[7],66%
same,Ratio Ki,Homo sapiens [8],24.4
same,Activity,[9],75%
same,t1/2,[10],42 min
same,Activity,Homo sapiens [11],84%
same,Ki,[12],200 nM
same,Activity,[13],69%
same,Activity,[14],-3%
same,Activity,Homo sapiens [15],46%
same,Activity,[16],82%
same,Activity,[17],63%
same,IC50,[18],750 nM
same,Activity,[19],91%
same,Activity,[20],87%
same,Activity,[21],77%
